Assay outcomes from PubChem BioAssay.
This is one part of a sample in which hits are shown more often than they occur.
GASC1 inh – KDM4C (human) demethylase inhibition. Q9H3R0. GST-KDM4C 2-372, H3K9me3 peptide, LANCE TR-FRET. inhibition, % at 12.5 µM. 96,000 tested, 0.15% active;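 active means mean replicate inhibition above about 25%, with at least 55% of replicates also reaching it, limit read from the data, passing the limit was not always enough; inconclusive means only one of those two conditions met; inactive means neither condition met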
Target sequence (Q9H3R0 2-372 limits assumed): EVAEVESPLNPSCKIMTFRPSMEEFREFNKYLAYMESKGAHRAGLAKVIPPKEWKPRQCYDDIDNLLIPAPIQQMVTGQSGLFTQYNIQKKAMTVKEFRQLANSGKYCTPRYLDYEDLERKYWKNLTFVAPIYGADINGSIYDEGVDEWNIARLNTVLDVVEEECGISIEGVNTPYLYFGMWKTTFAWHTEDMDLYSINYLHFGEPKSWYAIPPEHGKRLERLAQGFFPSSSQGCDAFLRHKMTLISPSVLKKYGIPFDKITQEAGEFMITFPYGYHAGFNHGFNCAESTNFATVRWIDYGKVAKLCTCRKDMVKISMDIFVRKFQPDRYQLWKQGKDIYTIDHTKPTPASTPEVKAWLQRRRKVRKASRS
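Compound: one test concentration per compound; Material: GST-GASC-1 enzyme fragment 2-372; Amount: GASC-1 enzyme at 10 nM final in reaction; Also added: H3K9me3 peptide substrate, Fe(II), 2-oxoglutarate; Technique: LANCE TR-FRET; Times: 30 min demethylation and 1 h detection at room temperature.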
IDH1 R132H inh – inhibitors of human IDH1 R132H; O75874; IDH1 R132H reductase, diaphorase/resazurin fluorescence, 60 min; inhibition, % at 10 µM; 70,000 tested, 0.18% active; AID 624101; in the data active means inhibition above about 34%; inconclusive means no clear call, values can overlap the other calls; inactive means below about 11%;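 further: 0% = DMSO and 100% = no enzyme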
T cruzi growth-1 – T. cruzi proliferation inhibition; T. cruzi beta-gal in NIH3T3, GalScreen luminescence, 90 h; 77,000 tested, 5.9% active; inhibition, % at 8.34 µM;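 active means mean inhibition above about 93%, with at least 55% of replicates each passing it, limit read from the data, passing the limit was not always enough; inconclusive means only one of those two conditions holds; inactive means neither condition holds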
T cruzi growth-2 – blocks T. cruzi growth in NIH3T3 host cells. shares compounds with T cruzi growth-1. T. cruzi beta-gal in NIH3T3, GalScreen luminescence, 90 h. inhibition, % at 8.35 µM. 5,600 tested, 72% active;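 active means mean replicate inhibition above about 95% and at least 55% of replicates individually reaching it, limit read from the data; inconclusive means only one of the two criteria is met; inactive means neither criterion is met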
T cruzi growth-3 – inhibitors of T. cruzi proliferation | 5,600 tested, 21% active | inhibition, % at 2.09 µM | T. cruzi beta-gal in NIH3T3, GalScreen luminescence, 90 h | shares compounds with T cruzi growth-1;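 active means mean inhibition above about 95%, with at least 55% of replicates also reaching it, limit read from the data; inconclusive means meets just one of the two conditions; inactive means meets neither condition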;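 further: plate controls were neutral control median for no effect and positive control median for full effect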
3T3 cytotox – cytotoxicity in mouse NIH/3T3 fibroblasts; shares compounds with T cruzi growth-1; NIH/3T3 viability, CellTiter-Glo ATP luminescence, 90 h; cytotoxicity (signal decrease), % at 8.35 µM; 5,600 tested, 14% active; AID 651742;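 active means mean signal decrease across replicates above about 35% based on untreated-well scatter, with enough replicates individually passing, limit read from the data; inconclusive means no rule stated though some were filed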;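 further: 0% = median of neutral control wells and 100% = median of positive control wells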
3T3 cytotox 2 – kills mouse NIH/3T3 fibroblasts; shares compounds with T cruzi growth-1; NIH/3T3 viability, CellTiter-Glo ATP luminescence, 90 h; inhibition, % at 24.9 µM; 5,600 tested, 56% active;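 active means mean loss of cell viability signal at or above a set limit, and enough replicates individually reaching it; inconclusive means meets only the mean limit or only the replicate share; inactive means meets neither condition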;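 further: 0% = median of neutral control wells and 100% = median of positive control wells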
* marks the source's active call; other numbers are inactive results; u = inconclusive; x = not tested or not shown.

SMILES	GASC1 inh	IDH1 R132H inh	T cruzi growth-1	T cruzi growth-2	T cruzi growth-3	3T3 cytotox	3T3 cytotox 2
N#Cc1cccc(-c2ccc([C@@H]3[C@H]4CN(C(=O)Nc5cccc(F)c5)CCCCN4[C@H]3CO)cc2)c1	-1.4	x	92.8	x	x	x	x
C/C=C/C1C2OC3=C(C(=O)OC3(C)O)C(=O)C1(C)C1CC(O)C(C)CC1C2O (stereo unspecified)	x	0.1	x	x	x	x	x
C[C@@H]1CCCCO[C@H](CN(C)Cc2ccccc2)[C@H](C)CN([C@H](C)CO)C(=O)c2cc(NS(=O)(=O)c3ccccc3)ccc2O1	0.8	1.7	100.8*	98.2*	78.8	-8.2	41.2*
COC(=O)c1sc(NC(=S)Nc2c(C)nn(Cc3c(F)c(F)c(F)c(F)c3F)c2C)c(C(=O)OC)c1C	x	0.2	x	x	x	x	x
Cc1sc2ncnc(SCC(=O)Nc3cccc(C(F)(F)F)c3)c2c1C	x	-0.5	x	x	x	x	x
C[C@@H]1CCCCO[C@@H](CN(C)S(=O)(=O)c2ccccc2)[C@@H](C)CN([C@@H](C)CO)C(=O)c2cc(NC(=O)Nc3ccc(F)cc3)ccc2O1	0.0	0.1	86.9	x	x	x	x
C[C@@H]1CN([C@@H](C)CO)C(=O)c2cc(NS(=O)(=O)c3cn(C)cn3)ccc2O[C@@H](C)CCCCO[C@H]1CN(C)Cc1ccc(C(F)(F)F)cc1	1.9	x	10.6	x	x	x	x
O=C(Nc1ccc(F)cc1)N1CCCCN2[C@H](CO)[C@@H](c3ccc(C#CC4CC4)cc3)[C@@H]2C1	-0.8	x	107.8*	112.1*	82.4	20.2	104.2*
C[C@@H]1CN([C@H](C)CO)S(=O)(=O)c2ccc(C#CC3CCCC3)cc2O[C@@H]1CN(C)CC1CC1	0.4	-1.2	86.4	x	x	x	x
COc1cc(C(=O)Nc2ccc(Oc3ncnc4sc(C)c(C)c34)cc2)cc(OC)c1OC	x	0.4	x	x	x	x	x
CNC[C@H]1Oc2cc(C#Cc3ccccc3OC)ccc2S(=O)(=O)N([C@H](C)CO)C[C@@H]1C	-5.0	0.1	101.4*	107.5*	85.9	20.4	104.3*
CCN(C[C@@H]1[C@@H](c2ccccc2)[C@H](CO)N1C(=O)C1CC1)C(=O)NC1CCCC1	1.1	x	96.6*	52.4	31.5	-1.2	26.0
CCN1CCOC(CC(=O)Nc2cc(C(=O)OC)cc(C(=O)OC)c2)C1=O (stereo unspecified)	x	0.3	x	x	x	x	x
Cc1ccc(S(=O)(=O)NCCN2CCOCC2)cc1-c1nnc2c3ccccc3c(C)nn12	x	0.3	x	x	x	x	x
C[C@@H]1CN([C@@H](C)CO)C(=O)c2cc(N(C)C)ccc2O[C@@H](C)CCCCO[C@@H]1CN(C)S(C)(=O)=O	11.6	x	42.3	x	x	x	x
COc1ccc(NC(=O)Nc2ccc3c(c2)C(=O)N([C@H](C)CO)C[C@H](C)[C@H](CN(C)C(=O)Nc2ccc(C(F)(F)F)cc2)OCCCC[C@@H](C)O3)cc1	-0.6	1.3	x	x	x	x	x
C[C@@H]1CCCCO[C@H](CN(C)Cc2ccc(Cl)c(Cl)c2)[C@H](C)CN([C@@H](C)CO)C(=O)c2cc(NC(=O)Nc3ccc(F)cc3)ccc2O1	0.5	1.4	106.2*	99.1*	110.4*	7.6	u
CC(C)(CSc1nnc(Nc2ccccc2)s1)NS(=O)(=O)c1ccc(Cl)cc1	x	-0.2	x	x	x	x	x
CCCC#Cc1ccc2c(c1)O[C@H](CN(C)Cc1ccc3c(c1)OCO3)[C@@H](C)CN([C@@H](C)CO)S2(=O)=O	0.6	-2.0	90.6	x	x	x	x
C[C@@H]1CN([C@H](C)CO)S(=O)(=O)c2ccc(-c3cccc(C#N)c3)cc2O[C@@H]1CN(C)C(=O)Nc1cc(F)ccc1F	-2.9	x	x	x	x	x	x
CC(C)CC#Cc1ccc2c(c1)O[C@@H](CN(C)Cc1ccccc1F)[C@H](C)CN([C@H](C)CO)S2(=O)=O	0.5	0.0	u	91.6	104.9*	100.9*	104.5*
O=C(CSc1nc2ccccc2[nH]1)Nc1cccc(Cl)c1	x	-0.3	x	x	x	x	x
CCN1CCCC1CNC(=O)C(NC(=O)c1ccc(C23CC4CC(CC(C4)C2)C3)cc1)C(C)C (stereo unspecified)	x	0.4	x	x	x	x	x
CCCC#Cc1ccc([C@H]2[C@@H](C#N)N(C(=O)C3CCOCC3)[C@H]2CO)cc1	0.2	x	91.6	x	x	x	x
C[C@@H]1CCCCO[C@@H](CN(C)Cc2ccc3c(c2)OCO3)[C@H](C)CN([C@H](C)CO)C(=O)c2cc(NC(=O)Nc3cccc4ccccc34)ccc2O1	-5.9	1.2	45.4	x	x	x	x
SMILES	GASC1 inh	IDH1 R132H inh	T cruzi growth-1	T cruzi growth-2	T cruzi growth-3	3T3 cytotox	3T3 cytotox 2
Cc1c(NC(=O)COc2ccccc2Cl)cccc1C(=O)O	x	0.3	x	x	x	x	x
CC1OC(c2cc3oc(-c4ccccc4)cc(=O)c3c(O)c2O)CC(O)C1O (stereo unspecified)	x	0.0	x	x	x	x	x
Cc1ccc(S(=O)(=O)N[C@H]2C=C[C@H](CC(=O)N3CCC(Cc4ccccc4)CC3)O[C@H]2CO)cc1	-0.9	-0.2	124.9*	102.8*	-4.5	-1.4	8.5
C[C@@H]1CCCCO[C@@H](CN(C)Cc2ccc3c(c2)OCO3)[C@H](C)CN([C@H](C)CO)C(=O)c2cc(NC(=O)Nc3ccc(C(F)(F)F)cc3)ccc2O1	-1.6	x	119.3*	101.8*	109.8*	32.4	104.2*
C[C@@H]1CN([C@H](C)CO)C(=O)Cc2cc(NC(=O)NC3CCCCC3)ccc2O[C@@H]1CN(C)Cc1ccncc1	x	8.6	-5.0	x	x	x	x
COc1c(C)cccc1C(=O)N1CCN(c2ccc([N+](=O)[O-])c(NCc3ccco3)c2)CC1	x	-0.1	x	x	x	x	x
C[C@@H]1CCCCO[C@H](CN(C)C(=O)Nc2ccc(C(F)(F)F)cc2)[C@H](C)CN([C@H](C)CO)C(=O)c2cc(NC(=O)c3ccccc3)ccc2O1	0.5	-1.0	102.0*	110.3*	106.2*	-3.1	-11.3
C[C@H]1CN([C@@H](C)CO)C(=O)c2c(c3ccccc3n2C)-c2ccccc2CO[C@H]1CN(C)Cc1ccc(F)cc1	0.8	x	x	x	x	x	x
COCC(=O)N(C)C[C@@H]1[C@H](c2ccc(-c3cccnc3)cc2)[C@@H](CO)N1C(C)=O	-0.6	x	99.9*	-70.3	-21.5	-30.4	-27.4
COc1ccccc1-n1c(CSc2nc3cc(C(=O)N4CCCC4)ccc3s2)nc2ccccc2c1=O	x	0.3	x	x	x	x	x
N#C[C@H]1[C@H](c2ccc(C#Cc3cccc(F)c3)cc2)[C@@H](CO)N1C(=O)C1CC1	2.2	x	101.6*	103.8*	83.3	14.2	15.4
O=C(COc1ccc(C(=O)Nc2ccccc2Cl)cc1)Nc1cccc(C(F)(F)F)c1	x	0.4	x	x	x	x	x
COc1ccc(CN(C)C[C@@H]2OCCCC[C@@H](C)Oc3ccc(NC(=O)Nc4cccc5ccccc45)cc3C(=O)N([C@@H](C)CO)C[C@H]2C)cc1	14.1	0.4	79.4	x	x	x	x
O=C(C[C@@H]1CC[C@@H]2[C@H](COC[C@@H](O)CN2C(=O)Nc2ccc(Cl)c(Cl)c2)O1)NCc1ccccc1	-0.5	x	59.8	x	x	x	x
